The values below come from ChEMBL document CHEMBL1142284, “Identification of N-(quinolin-8-yl)benzenesulfonamides as agents capable of down-regulating NFkappaB activity within two separate high-throughput screens of NFkappaB activation” (Bioorg Med Chem Lett, 2008).

Each structure is given as a SMILES string. Activity calls are given as the source filed them. The rule behind the calls is not given here. A value given as a limit tells only on which side of the number the result lay.

Broadly, the IC50 is the concentration at which inhibition is half-maximal. Low values mean greater potency, high ones weaker potency.

Assay [1] in a line: Cytotoxicity against NF-kappaB overexpressing human OCI-Ly3 cells after 4 hrs. To be noted: OCI-Ly3, 4 h. In kind it is functional, cell-based.
In assay [2] the target is Transcription factor p65 (Homo sapiens) (UniProt Q04206). As to the kind of experiment: Inhibition of TNF-alpha-stimulated human NF-kappaB p65 RelA subunit nuclear translocation in HUVEC. The gist of the method:
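HUVEC (fewer than 8 passages) were seeded at 3,000 cells/well. Compounds were added in 8-point series, either from 10 µM final in media with 0.33% DMSO diluted 1:3, or from 8 µM diluted 1:2. After 3.5 h with compound, cells were stimulated with […] for 30 min. Cells were then fixed, permeabilized, stained with Hoechst and with anti-p65 plus an Alexa 647 secondary, and imaged automatically. IC50 is from curve fitting of one experiment run in triplicate, with BAY 11-7082 as the positive control.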

The next assay has as its system HUVEC. Briefly: Inhibition of TNFalpha stimulated human NF-kappaB-mediated beta lactamase gene expression in HUVEC. Type of assay: cell-based.

Chain of Transcription factor p65 (Homo sapiens) (Q04206 whole entry): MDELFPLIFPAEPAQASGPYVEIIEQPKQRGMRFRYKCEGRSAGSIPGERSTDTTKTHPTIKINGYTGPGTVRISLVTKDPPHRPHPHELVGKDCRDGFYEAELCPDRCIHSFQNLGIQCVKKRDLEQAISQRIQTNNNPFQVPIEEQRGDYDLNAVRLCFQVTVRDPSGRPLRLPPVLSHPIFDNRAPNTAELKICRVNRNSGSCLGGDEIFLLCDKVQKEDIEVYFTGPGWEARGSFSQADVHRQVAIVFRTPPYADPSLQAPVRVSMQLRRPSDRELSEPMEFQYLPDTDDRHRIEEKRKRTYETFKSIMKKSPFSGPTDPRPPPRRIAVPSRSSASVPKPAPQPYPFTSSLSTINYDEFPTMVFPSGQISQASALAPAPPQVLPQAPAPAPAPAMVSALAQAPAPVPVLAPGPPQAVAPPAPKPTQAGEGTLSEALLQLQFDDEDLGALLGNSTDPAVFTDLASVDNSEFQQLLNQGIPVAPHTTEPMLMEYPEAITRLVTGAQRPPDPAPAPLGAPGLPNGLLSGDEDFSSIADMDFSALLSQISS

The compound `COc1cc(NS(=O)(=O)c2ccc(C)cc2[N+](=O)[O-])c2nc(C)ccc2c1` returned an IC50 in assay [1] of over 57 µM. In addition, the result (in assay [2]; in the assay on HUVEC) was inactive.
